In ChEMBL document CHEMBL1144146, “Antibacterial and antiandrogen flavonoids from Sophora flavescens” (1999):
In brackets after ≈: the same amount, converted by molar mass.

Columns and labels:
[1] = Inhibition of testosterone-5-alpha-reductase at 50 ug/mL
Staphylococcus aureus = assay: Antimicrobial activity against Staphylococcus aureus after 48 hrs by agar plate dilution method; type: functional
In short: (§1)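 Strains cultured at 37 °C in soybean–casein digest broth; activity determined by agar plate dilution (described alongside broth microtiter dilution), read after 48 h incubation at 37 °C.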

[2] = Inhibition of testosterone-5-alpha-reductase at 200 ug/mL
[3] = Inhibition of testosterone-5-alpha-reductase at 100 ug/mL
[4] = Displacement of [3H]DHT from 5-alpha-dihydrotestosterone receptor at 50 ug/mL
[5] = tested on: Staphylococcus epidermidis; assay: Antimicrobial activity against Staphylococcus epidermidis after 48 hrs by agar plate dilution method; type: functional; in short: as §1
Cutibacterium acnes = assay: Antimicrobial activity against Propionibacterium acnes after 48 hrs by agar plate dilution method; type: functional; in short: as §1
[6] = Displacement of [3H]DHT from 5-alpha-dihydrotestosterone receptor at 100 ug/mL
[7] = Displacement of [3H]DHT from 5-alpha-dihydrotestosterone receptor at 200 ug/mL
Bacillus subtilis = assay: Antimicrobial activity against Bacillus subtilis after 48 hrs by agar plate dilution method; type: functional; in short: as §1

Row | inhibition [1] | MIC (Staphylococcus aureus) | inhibition [2] | inhibition [3] | Activity [4] | MIC [5] | MIC (Cutibacterium acnes) | Activity [6] | Activity [7] | MIC (Bacillus subtilis) | Compound
1 | 51.4% | 2.5 µg/mL (≈ 5.89 µM) | 94.2% | 86.4% | 80.3% | 10 µg/mL (≈ 23.6 µM) | 10 µg/mL (≈ 23.6 µM) | 85.8% | 90.1% | 2.5 µg/mL (≈ 5.89 µM) | C=C(C)C(CC=C(C)C)Cc1c(O)cc(O)c2c1O[C@H](c1ccc(O)cc1O)CC2=O (some centres not stated)
2 | 21.9% | 5 µg/mL (≈ 12.2 µM) | 77.3% | 51.4% | 60.1% | 5 µg/mL (≈ 12.2 µM) | 10 µg/mL (≈ 24.5 µM) | 89.3% | 89.6% | 2.5 µg/mL (≈ 6.12 µM) | C=C(C)C(CC=C(C)C)Cc1c(O)cc(O)c2c1O[C@H](c1ccccc1O)CC2=O (some centres not stated)
3 | 34.1% | 2.5 µg/mL (≈ 5.52 µM) | 94.7% | 79.3% | 73.7% | 10 µg/mL (≈ 22.1 µM) | 25 µg/mL (≈ 55.2 µM) | 58.9% | 58.4% | 2.5 µg/mL (≈ 5.52 µM) | C=C(C)C(CC=C(C)C)Cc1c(O)cc(OC)c2c1O[C@H](c1ccc(O)cc1OC)CC2=O (some centres not stated)
4 | 14% |  | 85.1% | 50.9% | 60.2% |  |  | 81.4% | 84.2% |  | C=C(C)C(CC=C(C)C)Cc1c(O)cc(OC)c2c1O[C@H](c1ccc(O)cc1O)[C@@H](O)C2=O (some centres not stated)
5 | 3.5% |  | 82.2% | 41.3% | 43.9% |  |  | 75.4% | 83% |  | C=C(C)C(CCC(C)(C)O)Cc1c(O)cc(O)c2c1O[C@H](c1ccc(O)cc1O)CC2=O (some centres not stated)
6 | -1% |  | 11.9% | -0.2% | 15.5% |  |  | 27.9% | 65.8% |  | C=C(C)C(CCC(C)(C)O)Cc1c(O)cc(OC)c2c1O[C@H](c1ccc(O)cc1O)CC2=O (some centres not stated)
7 | 3.2% |  | 95.4% | 54.8% | 35% |  |  | 84.9% | 89.2% |  | C=C(C)[C@H](CCC(C)(C)O)Cc1c(O)cc(O)c2c1O[C@H](c1ccccc1O)CC2=O
8 | 32.5% |  |  | 84.3% | 63.2% |  |  | 88.2% |  |  | CC1(C)C=Cc2c(ccc3c2OC[C@@H](c2ccc(O)cc2O)C3)O1
9 |  | 10 µg/mL (≈ 25.9 µM) |  |  |  |  |  |  |  | 10 µg/mL (≈ 25.9 µM) | COc1cc(C2CC(=O)c3c(O)cc(O)c(CC=C(C)C)c3O2)c(O)cc1O (racemic) [KUSHENOL W]
10 | 0.7% | 2.5 µg/mL (≈ 5.7 µM) | 93.8% | 40.5% | 61.1% |  |  | 89.2% | 88% | 2.5 µg/mL (≈ 5.7 µM) | C=C(C)C(CC=C(C)C)Cc1c(O)cc(OC)c2c1O[C@H](c1ccc(O)cc1O)CC2=O (some centres not stated) [KURARINONE]
11 | 0.9% | 5 µg/mL (≈ 11.3 µM) | 88.5% | 34.8% | 66.1% |  |  | 82.4% | 92.7% | 5 µg/mL (≈ 11.3 µM) | CC(C)=CCC(Cc1c(O)cc(O)c2c1O[C@H](c1ccc(O)cc1O)CC2=O)C(C)CO (some centres not stated) [KUSHENOL Q]
12 | 4.1% | 5 µg/mL (≈ 11.8 µM) | 73.5% | 23.6% | 27.3% | 5 µg/mL (≈ 11.8 µM) | 10 µg/mL (≈ 23.7 µM) | 67.5% | 82.4% | 2.5 µg/mL (≈ 5.92 µM) | C=C(C)C(CC=C(C)C)Cc1c(O)cc(OC)c2c1O[C@H](c1ccccc1O)CC2=O (some centres not stated) [KUSHENOL R]
13 | 7.3% | 5 µg/mL (≈ 14.7 µM) | 37.4% | 22.9% | 37.8% |  |  | 47.7% | 70% | 5 µg/mL (≈ 14.7 µM) | CC(C)=CCc1c(O)cc(O)c2c1O[C@H](c1ccccc1O)CC2=O [KUSHENOL S]
14 | 7.4% | 10 µg/mL (≈ 23.7 µM) | 84.4% | 50.3% | 52.6% | 10 µg/mL (≈ 23.7 µM) | 10 µg/mL (≈ 23.7 µM) | 85.1% | 96.9% | 10 µg/mL (≈ 23.7 µM) | C=C(C)C(CC=C(C)C)Cc1c(O)cc(OC)c2c1O[C@H](c1ccc(O)cc1)CC2=O (some centres not stated) [KUSHENOL U]
15 |  | 10 µg/mL (≈ 25.9 µM) |  |  |  |  |  |  |  | 10 µg/mL (≈ 25.9 µM) | COc1cc([C@@H]2CC(=O)c3c(cc(O)c(CC=C(C)C)c3O)O2)c(O)cc1O [KUSHENOL V]
16 | 30.9% | 10 µg/mL (≈ 22.7 µM) | 96.4% | 84.5% | 68.9% |  |  | 90.5% | 88.6% | 10 µg/mL (≈ 22.7 µM) | C=C(C)C(CC=C(C)C)Cc1c(O)cc(O)c2c1O[C@H](c1ccc(O)cc1O)[C@@H](O)C2=O (some centres not stated) [KUSHENOL X]
17 | 25.3% | 5 µg/mL (≈ 14 µM) | 89.9% | 80.5% | 74.2% |  |  | 84.8% | 94.5% | 2.5 µg/mL (≈ 7.02 µM) | CC(C)=CCc1c(O)cc(O)c2c1O[C@H](c1ccc(O)cc1O)CC2=O [LEACHIANONE G]
